Assay outcomes as filed in PubChem BioAssay.
The list is not random: actives were taken first. Their share in the collection is about 4.7%.
MrgX1 agonist – human MrgX1 receptor agonism, primary screen. Q96LB2. hit rate 0.44% among 310,000. MrgX1-HEK293 cells, Fluo-4 calcium fluorescence, agonist mode; hits give high values. B-score at 10 µM. AID 588627;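 active means calcium response B-score plate-corrected fluorescence ratio at least 3 library SD, with starting fluorescence B-score inside 5 SD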
Target sequence (Q96LB2 whole entry, looked up): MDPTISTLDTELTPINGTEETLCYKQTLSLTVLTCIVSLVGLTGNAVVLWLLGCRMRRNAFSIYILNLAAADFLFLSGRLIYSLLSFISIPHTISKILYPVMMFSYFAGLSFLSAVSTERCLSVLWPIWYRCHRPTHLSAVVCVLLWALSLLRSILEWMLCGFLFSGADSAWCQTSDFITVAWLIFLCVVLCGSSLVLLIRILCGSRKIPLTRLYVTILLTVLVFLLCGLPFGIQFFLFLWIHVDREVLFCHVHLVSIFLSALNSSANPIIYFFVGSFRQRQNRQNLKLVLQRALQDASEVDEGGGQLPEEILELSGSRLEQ
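Test system: HEK293 cells stably expressing human MrgX1 receptor; amount: 15,000 cells per well; doses: compound delivered in addition one of three; times: overnight plating before 1 h dye loading; detection: Fluo-4 NW calcium-flux fluorescence, kinetic read; read-out basis: B-scored fluorescence response ratio; controls: positive and negative controls per plate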
MrgX1 allo act – allosterically activates human MrgX1 receptor signaling; Q96LB2; MrgX1-HEK293, Fluo-4 calcium flux, FDSS; hits give high values; B-score at 10 µM; hit rate 0.63% among 310,000; AID 588675;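 active means plate-corrected calcium response at least 3 library SD above typical, normal starting fluorescence, not activating the receptor alone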;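 further: compound read alongside a low EC10 to EC30 dose of BAM8-22 agonist; peak minus trough fluorescence over baseline measured at the second addition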
MrgX1 antagonist – human MrgX1 receptor antagonism, primary screen. Q96LB2. MRGX1-HEK293 calcium flux, Fluo-4, BAM8-22 antagonism; hits give low values. B-score at 10 µM. hit rate 1.3% among 310,000. AID 588676;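 active means calcium-response B-score plate-corrected more than 3 library SD below zero, starting fluorescence within 5 deviations, no agonist response on first addition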;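 further: peak minus trough fluorescence over baseline after final BAM8-22 challenge near maximal dose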
RGS4 act – potentiators or activators of RGS4; AID 463111; HEK293 M3R/inducible RGS4, carbachol calcium flux Fluo4; hits give low values; B-score at 10 µM; hit rate 0.92% among 310,000;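 active means B-score of the integrated calcium signal more than 4 SD below the library mean, with starting fluorescence not abnormally high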;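 further: negative B-score means reduced calcium response which marks RGS4 activation or potentiation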
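Detection: kinetic calcium fluorescence imaging with Fluo4-AM dye, 2 µM / Material: HEK293 cells with stable M3R and inducible RGS4 / Schedule: recording 10 s baseline at 1 Hz, 100 s post-agonist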
RGS4 inh – human RGS4 inhibition. P49798. HEK293 M3R/RGS4 inducible, Fluo-4 calcium flux; hits give high values; triggered by carbachol at its EC20. B-score at 10 µM. hit rate 0.45% among 310,000;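 active means B-score, a plate-corrected calcium signal, over three deviations above library mean, with baseline fluorescence within five deviations of library mean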;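 further: RGS4 expression induced by doxycycline in cells with stable M3 receptor; B-score is computed from the integrated fluorescence ratio over baseline after carbachol; higher B-score means a larger calcium signal and so more RGS4 inhibition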
Target sequence (P49798 whole entry, looked up): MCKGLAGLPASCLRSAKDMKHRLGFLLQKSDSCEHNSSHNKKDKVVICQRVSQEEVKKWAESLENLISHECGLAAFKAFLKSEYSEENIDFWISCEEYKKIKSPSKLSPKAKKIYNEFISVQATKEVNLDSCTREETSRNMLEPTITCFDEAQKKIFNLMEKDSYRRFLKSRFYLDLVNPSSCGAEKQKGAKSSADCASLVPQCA
Cl transport mod – modulators of human KCC2 chloride dependent transport | Q9H2X9 | KCC2 cells, thallium flux FluoZin-2 fluorescence | B-score of Tl+ flux slope (higher = more flux/activation; lower = inhibition) at 10 µM | hit rate 2.2% among 190,000 | AID 1456;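 active means thallium flux slope and its plate-corrected score both differing from the plate sample mean at a set confidence after two filtering rounds, in either direction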;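 further: slope of fluorescence scaled to starting intensity during 10 to 20 s after thallium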
Active calls of the source: *; i = inactive; . = not tested or not shown.

SMILES | MrgX1 agonist | MrgX1 allo act | MrgX1 antagonist | RGS4 act | RGS4 inh | Cl transport mod
O=C(Cn1nnc2ccccc2c1=O)NCCc1ccc(F)cc1 | i | i | -5* | i | i | -0.74
COC(=O)COc1ccc(C2NC(=O)NC(c3ccccc3)=C2C(C)=O)cc1Br (configuration not stated) | i | i | i | i | i | .
C/C(=N/NC(=O)c1ccncc1)C1=C(O)CC(C)(C)CC1=O | i | i | -4.7* | i | i | 0.0081
COc1ccc(C(=O)NC(=S)NNC(=O)c2cccnc2)cc1 | i | i | i | i | i | .
COc1ccc(CCC(=O)N(C)CC(=O)Nc2ccc(N3CCOCC3)cc2)cc1 | i | 11* | i | i | i | -0.48
COC(=O)c1ccc(-c2csc(NC(=O)C3=COCCO3)n2)cc1 | i | i | i | i | i | .
COc1ccc(S(=O)(=O)NNC(=S)NCCc2ccccc2)c(OC)c1 | i | i | i | i | i | .
Cc1ccc(S(=O)(=O)NNC(=O)c2cccc(O)c2)cc1 | i | i | -6.5* | i | i | 0.88
O=C(N/N=C/c1ccc(OC(=O)c2ccccc2Cl)cc1)c1cc(O)cc(O)c1 | i | i | i | -7.6* | i | .
CCn1nc(C)c(/C=N/NC(=O)c2ccc3c(c2)c(C)c(C)n3Cc2ccccc2)c1C | i | i | i | -8.3* | i | -0.83
COc1ccc(Br)cc1S(=O)(=O)NCc1ccccc1 | i | i | -4.9* | i | i | -0.14
COc1ccc(S(=O)(=O)N2CCCCCC2)cc1C(=O)N(C)Cc1ccc(Cl)cc1Cl | i | 14* | i | i | i | .
O=C(CSc1nnc(CCc2ccccc2)n1-c1ccc(Cl)cc1)NCc1ccccc1 | i | i | -4.8* | i | i | -1.6
CCOC(=O)c1ccc(-c2ccc(CO)o2)cc1 | i | i | i | i | i | -0.19
CC(C)CCn1c(SCC(=O)NC2CCS(=O)(=O)C2)nc2cc(Cl)ccc2c1=O (configuration not stated) | i | i | i | i | i | .
CC(C)C[C@H](NC(=O)N1CCCCCC1)C(=O)O | i | i | i | i | i | 0.065
COc1ccc(NC(=O)c2ccc(N3C(=O)C4CC=C(C)CC4C3=O)cc2)c(OC)c1 (configuration not stated) | i | i | i | i | i | .
CN(C)S(=O)(=O)c1cccc(C(=O)Nc2n[nH]c(C(F)(F)F)n2)c1 | i | i | i | i | i | .
O=C(c1ccco1)N1CCN(C(c2cccs2)c2nnnn2C2CCCCC2)CC1 (configuration not stated) | i | i | i | -7.6* | i | .
Fc1ccccc1-c1ccc(/C=N/Nc2nc3ccccc3[nH]2)o1 | i | i | i | i | i | -0.21
O=C(Nc1c(Cl)ccc2nsnc12)c1ccc([N+](=O)[O-])o1 | i | i | i | i | i | .
NS(=O)(=O)c1ccc(CCNC(=O)c2ccc(OCC3CCCO3)cc2)cc1 (configuration not stated) | i | i | i | i | i | .
COc1ccc(C(CNC(=O)C(=O)Nc2ccc3c(c2)OCO3)N2CCN(C)CC2)cc1 (configuration not stated) | i | i | -6.2* | i | i | .
COc1ccc(Cl)cc1C(=O)Nc1ccc(CN2CCCCC2)cc1 | i | i | i | i | i | 1.2
Cn1c(=O)c(C(=O)COC(=O)c2cc(C(F)(F)F)nc3c(C(F)(F)F)cccc23)c(N)n(CC2CC2)c1=O | i | i | -7.5* | -8.9* | i | -0.69
SMILES | MrgX1 agonist | MrgX1 allo act | MrgX1 antagonist | RGS4 act | RGS4 inh | Cl transport mod
Cc1cc2nc3c(=O)[nH]c(=S)[nH]c3nc2cc1NC(=O)C(F)(F)F | i | i | i | i | i | .
Cc1ccsc1CN(C)CC(=O)Nc1ccc([N+](=O)[O-])cc1Cl | i | i | i | -8.5* | i | .
CN1CCN(c2ccccc2/C=C2/C(=O)Nc3ccccc32)CC1 | i | i | i | -8.5* | i | .
NC(=O)C1CCN(C2=C(NS(=O)(=O)c3ccc(Cl)cc3)C(=O)c3ccccc3C2=O)CC1 | i | 9.9* | i | i | i | 0.33
O=C(Nc1ccc(Cl)cn1)C1CCCN1S(=O)(=O)c1cccc2ccccc12 (configuration not stated) | i | i | i | i | i | -0.53
Cc1ccccc1NC(=O)c1ccco1 | i | i | i | i | i | .
Nc1nccnc1C(=O)OCC(=O)c1ccc[nH]1 | i | i | i | i | i | .
CC1CCN(CCOCCOc2ccc(Br)cc2Cl)CC1 | i | i | i | -7.2* | i | -0.59
CC(OC(=O)C1CCCC1)C(=O)Nc1ccc(S(N)(=O)=O)cc1 (configuration not stated) | i | i | i | i | i | .
O=S(=O)(Nc1cc(Sc2cccc3cccnc23)c(O)c2ccccc12)c1ccc(F)cc1 | i | i | i | i | i | 48*
COc1ccc(O)c(CN2CCN(CCCc3ccccc3)C(CCO)C2)c1 (configuration not stated) | i | i | i | i | i | .
O=C(NCCN1C(=O)S/C(=C\c2ccccc2F)C1=O)C1CCN(S(=O)(=O)c2cccs2)CC1 | i | i | -8.9* | i | i | -0.65
Cc1oc(C)c2c(=O)ccc3c(c12)OC(N)=C(C#N)C3c1ccccc1 (configuration not stated) | 49* | i | i | i | i | -0.93
COc1cccc(C(=O)NC(=S)Nc2ccc([N+](=O)[O-])cc2C)c1 | i | i | i | i | i | 6.6*
N/C(=N\OC(=O)c1cccs1)c1ccc(Cl)cc1 | i | i | -5.8* | i | i | -1.2
